Values after ≈ are worked out from the molar mass of the structure shown.
Key:
[1] = molecular target: Epidermal growth factor receptor (Homo sapiens) (UniProt P00533); experiment: Inhibition of recombinant human N-terminal GST/His6-tagged EGFR (H672 to A1210 residues) expressed in Sf9 insect cells at 1 uM using TRK-C-derived peptide as substrate by filter binding method relative to control
How it was run: (§1)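 Kinase panel of 24 enzymes, each tested at 1 µM; percent inhibition reported as the average of two independent data points.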

[2] = molecular target: PI3-kinase p110-delta/p85-alpha (Homo sapiens, UniProt O00329); experiment: Inhibition of recombinant human full-length N-terminal His6-tagged p110delta/human full-length p85alpha expressed in baculovirus infected Sf21 insect cells using PIP2 as substrate by HTRF assay; conditions: read-out: Ki(app)
PI3-kinase p110-delta/p85-alpha, sequence (P27986 whole entry, the tested form may be a part): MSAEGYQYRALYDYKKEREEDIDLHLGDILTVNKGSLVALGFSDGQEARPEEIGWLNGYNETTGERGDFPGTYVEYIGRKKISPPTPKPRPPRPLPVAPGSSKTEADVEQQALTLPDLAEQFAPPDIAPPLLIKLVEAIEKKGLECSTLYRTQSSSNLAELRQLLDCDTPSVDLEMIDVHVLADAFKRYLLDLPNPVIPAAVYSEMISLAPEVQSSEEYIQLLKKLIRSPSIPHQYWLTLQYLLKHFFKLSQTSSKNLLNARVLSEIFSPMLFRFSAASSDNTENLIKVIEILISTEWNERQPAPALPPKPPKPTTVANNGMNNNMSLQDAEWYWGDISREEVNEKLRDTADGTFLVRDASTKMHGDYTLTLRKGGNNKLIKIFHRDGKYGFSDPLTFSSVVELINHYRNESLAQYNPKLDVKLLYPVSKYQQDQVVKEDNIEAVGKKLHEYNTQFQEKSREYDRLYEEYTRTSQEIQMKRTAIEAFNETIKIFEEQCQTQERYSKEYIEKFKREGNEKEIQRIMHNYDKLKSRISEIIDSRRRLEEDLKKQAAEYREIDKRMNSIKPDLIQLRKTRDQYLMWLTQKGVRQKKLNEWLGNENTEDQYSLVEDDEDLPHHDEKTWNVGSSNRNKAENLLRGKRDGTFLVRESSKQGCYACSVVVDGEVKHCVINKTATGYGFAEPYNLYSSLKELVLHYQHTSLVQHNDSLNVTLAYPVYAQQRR
PI3-kinase p110-delta/p85-alpha, sequence (O00329 whole entry, the tested form may be a part): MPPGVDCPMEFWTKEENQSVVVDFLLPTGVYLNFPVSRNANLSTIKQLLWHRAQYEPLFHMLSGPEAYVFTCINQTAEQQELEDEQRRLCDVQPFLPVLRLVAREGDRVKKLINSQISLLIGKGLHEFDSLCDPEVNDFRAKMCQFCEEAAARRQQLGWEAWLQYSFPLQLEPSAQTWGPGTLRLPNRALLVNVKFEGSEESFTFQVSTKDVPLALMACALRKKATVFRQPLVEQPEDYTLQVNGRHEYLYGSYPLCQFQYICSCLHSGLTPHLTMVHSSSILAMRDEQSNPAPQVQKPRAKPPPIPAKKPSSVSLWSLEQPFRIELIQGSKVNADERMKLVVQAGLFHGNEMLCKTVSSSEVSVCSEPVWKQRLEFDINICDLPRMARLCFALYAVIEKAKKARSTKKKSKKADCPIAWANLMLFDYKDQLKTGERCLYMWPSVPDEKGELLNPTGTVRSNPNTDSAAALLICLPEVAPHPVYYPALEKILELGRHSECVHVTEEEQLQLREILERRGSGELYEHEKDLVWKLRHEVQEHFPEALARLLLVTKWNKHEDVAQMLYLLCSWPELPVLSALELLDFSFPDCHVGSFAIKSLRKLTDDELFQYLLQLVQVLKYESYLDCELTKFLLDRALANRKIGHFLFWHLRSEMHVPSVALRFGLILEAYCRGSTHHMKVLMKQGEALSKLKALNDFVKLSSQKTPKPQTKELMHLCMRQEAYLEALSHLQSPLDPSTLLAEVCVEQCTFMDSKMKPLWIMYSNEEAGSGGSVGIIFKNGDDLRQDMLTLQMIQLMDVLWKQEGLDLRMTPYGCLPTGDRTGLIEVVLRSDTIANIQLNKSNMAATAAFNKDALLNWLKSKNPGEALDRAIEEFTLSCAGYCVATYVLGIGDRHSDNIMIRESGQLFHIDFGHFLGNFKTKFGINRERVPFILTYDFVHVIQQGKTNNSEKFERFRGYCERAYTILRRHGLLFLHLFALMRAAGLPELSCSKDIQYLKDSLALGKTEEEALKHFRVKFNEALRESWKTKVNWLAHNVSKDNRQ

[3] = molecular target: T1, Inhibitor of nuclear factor kappa-B kinase subunit beta (Homo sapiens) (UniProt O14920); experiment: Inhibition of recombinant human N-terminal GST/His6-tagged IKKbeta (M1 to S756 residues) expressed in baculovirus infected Sf9 cells at 1 uM using IKBa derived peptide as substrate by filter binding method relative to control; how it was run: as §1
T1 sequence (whole entry): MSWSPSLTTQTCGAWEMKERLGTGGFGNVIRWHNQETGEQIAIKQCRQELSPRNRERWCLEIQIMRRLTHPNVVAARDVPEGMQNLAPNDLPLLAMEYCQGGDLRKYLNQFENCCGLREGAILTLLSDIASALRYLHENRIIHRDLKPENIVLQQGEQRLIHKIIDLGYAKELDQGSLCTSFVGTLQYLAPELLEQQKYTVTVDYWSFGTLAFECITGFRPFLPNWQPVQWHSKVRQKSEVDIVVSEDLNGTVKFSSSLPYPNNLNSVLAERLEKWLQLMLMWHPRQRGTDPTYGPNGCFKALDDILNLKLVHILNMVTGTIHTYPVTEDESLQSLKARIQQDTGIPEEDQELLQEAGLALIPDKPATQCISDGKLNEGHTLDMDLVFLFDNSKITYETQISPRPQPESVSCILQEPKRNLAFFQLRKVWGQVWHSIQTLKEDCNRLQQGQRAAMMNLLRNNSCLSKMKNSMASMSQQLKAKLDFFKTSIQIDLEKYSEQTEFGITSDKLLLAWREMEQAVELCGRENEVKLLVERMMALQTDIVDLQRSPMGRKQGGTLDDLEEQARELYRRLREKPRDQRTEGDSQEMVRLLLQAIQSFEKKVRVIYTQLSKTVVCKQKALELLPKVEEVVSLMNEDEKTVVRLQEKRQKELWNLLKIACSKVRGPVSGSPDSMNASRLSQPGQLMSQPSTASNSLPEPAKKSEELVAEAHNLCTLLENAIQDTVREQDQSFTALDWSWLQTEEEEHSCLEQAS

[4] = Half-life in BALB-C mouse at 9 mg/kg, po by LC-MS/MS analysis; format: ADME, organism-based; conditions: in vivo
How it was run: (§2)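 BALB-C mice dosed IV (10% NMP/50% PEG300/40% saline) or PO (10% NMP/90% PEG300). Plasma sampled at 6 (IV) or 8 (PO) time points; compound measured by LC/MS/MS. Parameters from bicompartmental model fit; each value is the mean of 3 independent samples.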

CYP2C19 = CYP2C19 (Homo sapiens, UniProt P33261); experiment: Inhibition of CYP2C19 (unknown origin) at 10 uM relative to control; format: ADME
CYP2C19, sequence (P33261 whole entry): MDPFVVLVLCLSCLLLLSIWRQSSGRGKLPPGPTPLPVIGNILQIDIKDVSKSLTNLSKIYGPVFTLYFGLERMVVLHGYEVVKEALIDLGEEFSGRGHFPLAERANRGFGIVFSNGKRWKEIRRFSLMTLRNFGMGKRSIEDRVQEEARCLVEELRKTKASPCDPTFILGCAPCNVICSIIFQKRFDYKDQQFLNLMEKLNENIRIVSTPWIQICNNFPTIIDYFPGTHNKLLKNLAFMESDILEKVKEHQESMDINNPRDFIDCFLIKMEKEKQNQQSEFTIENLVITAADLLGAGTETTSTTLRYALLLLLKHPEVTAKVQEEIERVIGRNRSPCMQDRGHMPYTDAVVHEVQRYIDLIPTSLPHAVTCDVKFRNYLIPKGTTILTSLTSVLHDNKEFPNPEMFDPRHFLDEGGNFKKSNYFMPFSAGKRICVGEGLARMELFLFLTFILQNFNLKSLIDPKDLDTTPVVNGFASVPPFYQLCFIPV
How it was run: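 CYP1A2, 2C9, 2C19, 2D6 and 3A4 inhibition measured at 10 µM test compound in duplicate; percent inhibition reported.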

[5] = Stability in human liver microsomes assessed as parent compound remaining at 0.5 uM after 30 mins by LC-MS/MS analysis; format: ADME, microsome; conditions: read-out: Stability
How it was run: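 Single time-point stability assay: 0.5 µM compound, 0.5 mg/ml human or mouse liver microsomes in 0.1 M potassium phosphate pH 7.4, with NADPH-regenerating system, 30 min at 37 °C with shaking. Reaction quenched with acetonitrile/0.1% formic acid and centrifuged; supernatant analysed by LC-MS/MS. Reported as percent remaining; duplicates.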

[6] = molecular target: Serine/threonine-protein kinase mTOR (Homo sapiens, UniProt P42345); experiment: Inhibition of recombinant human GST-tagged mTOR catalytic domain (1360 to 2549 residues) expressed in baculovirus expression system by AlexaFluor647-labeled kinase tracer 314 based LanthaScreen assay
[7] = molecular target: Tyrosine-protein kinase JAK2 (Homo sapiens) (UniProt O60674); experiment: Inhibition of recombinant human N-terminal GST/His6-tagged JAK2 (P717 to G1132 residues) expressed in Sf9 insect cells at 1 uM using TRK-C-derived peptide as substrate by filter binding method relative to control; how it was run: as §1
Tyrosine-protein kinase JAK2 (Homo sapiens), sequence (O60674 whole entry, the tested form may be a part): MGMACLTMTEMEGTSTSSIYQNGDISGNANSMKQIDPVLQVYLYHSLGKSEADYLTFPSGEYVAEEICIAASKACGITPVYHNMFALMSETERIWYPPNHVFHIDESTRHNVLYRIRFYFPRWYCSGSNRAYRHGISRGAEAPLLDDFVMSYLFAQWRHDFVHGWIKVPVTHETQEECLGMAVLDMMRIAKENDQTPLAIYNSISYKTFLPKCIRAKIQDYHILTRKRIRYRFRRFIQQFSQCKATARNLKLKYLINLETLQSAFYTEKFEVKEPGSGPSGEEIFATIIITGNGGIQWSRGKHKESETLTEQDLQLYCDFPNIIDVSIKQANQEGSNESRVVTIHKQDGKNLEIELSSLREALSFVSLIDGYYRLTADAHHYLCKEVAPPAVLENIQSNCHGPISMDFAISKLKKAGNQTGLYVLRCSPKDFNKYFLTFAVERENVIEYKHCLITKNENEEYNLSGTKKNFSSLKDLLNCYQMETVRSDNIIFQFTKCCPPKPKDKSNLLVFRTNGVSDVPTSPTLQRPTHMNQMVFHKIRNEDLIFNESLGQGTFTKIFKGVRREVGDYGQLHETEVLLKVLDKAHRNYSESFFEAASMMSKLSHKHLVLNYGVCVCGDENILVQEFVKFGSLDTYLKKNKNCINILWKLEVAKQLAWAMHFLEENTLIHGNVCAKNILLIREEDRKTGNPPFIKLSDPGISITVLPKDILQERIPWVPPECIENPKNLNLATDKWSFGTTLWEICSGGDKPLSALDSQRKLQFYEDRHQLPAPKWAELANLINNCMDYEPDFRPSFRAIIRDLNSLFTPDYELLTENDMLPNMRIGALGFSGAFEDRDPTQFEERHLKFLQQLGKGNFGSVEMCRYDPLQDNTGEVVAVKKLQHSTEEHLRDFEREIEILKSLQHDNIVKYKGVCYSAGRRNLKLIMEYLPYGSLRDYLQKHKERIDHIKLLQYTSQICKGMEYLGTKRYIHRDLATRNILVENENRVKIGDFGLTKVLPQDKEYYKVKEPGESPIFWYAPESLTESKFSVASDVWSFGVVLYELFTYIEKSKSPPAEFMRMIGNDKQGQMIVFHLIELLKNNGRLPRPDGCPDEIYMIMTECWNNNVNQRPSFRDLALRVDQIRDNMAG

[8] = Clearance in BALB-C mouse at 3 mg/kg, iv by LC-MS/MS analysis; format: ADME, organism-based; conditions: in vivo
How it was run: (§3)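 Mice (BALB-C) given IV dose in 10% NMP/50% PEG300/40% saline; plasma sampled at 6 times, levels by LC/MS/MS.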

[9] = molecular target: Dual specificity mitogen-activated protein kinase kinase 1 (Homo sapiens) (UniProt Q02750); experiment: Inhibition of wild-type human MEK1 (M1 to V393 residues) expressed in Sf9 insect cells at 1 uM using ERK2-K54R as substrate by filter binding method relative to control
Dual specificity mitogen-activated protein kinase kinase 1 (Homo sapiens), sequence (Q02750 whole entry, the tested form may be a part): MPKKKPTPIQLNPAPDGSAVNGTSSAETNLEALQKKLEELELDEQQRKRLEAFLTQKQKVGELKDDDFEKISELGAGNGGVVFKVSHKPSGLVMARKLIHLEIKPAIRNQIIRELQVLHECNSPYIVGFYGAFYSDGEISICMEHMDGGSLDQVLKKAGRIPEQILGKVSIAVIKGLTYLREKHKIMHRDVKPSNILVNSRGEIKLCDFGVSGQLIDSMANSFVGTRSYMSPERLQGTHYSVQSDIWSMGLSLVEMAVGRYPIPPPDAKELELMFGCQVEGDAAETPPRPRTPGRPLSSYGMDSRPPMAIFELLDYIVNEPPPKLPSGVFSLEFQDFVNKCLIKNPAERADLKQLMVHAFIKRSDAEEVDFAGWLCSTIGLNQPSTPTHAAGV
How it was run: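 Single-point screen at 1 µM in a 24-kinase panel run externally; each value is the average of two independent data points. The detailed assay conditions are given only on the provider's site.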

[10] = Clearance in BALB-C mouse at 5 mg/kg, iv by LC-MS/MS analysis; format: ADME, organism-based; conditions: in vivo; how it was run: as §3
[11] = Volume of distribution in BALB-C mouse at 5 mg/kg, iv by LC-MS/MS analysis; format: ADME, organism-based; conditions: in vivo
How it was run: (§4)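 BALB-C mice dosed IV in 10% NMP/50% PEG300/40% saline or PO in 10% NMP/90% PEG300. Plasma sampled at 6 (IV) or 8 (PO) time points and quantified by LC/MS/MS. Parameters come from a bicompartmental model fit; values are means of 3 independent samples. Plasma levels were compared with AKT-P EC50 from U2OS cells converted to ng/ml.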

U2OS = experiment: Inhibition of AKT phosphorylation in human U2OS cells
[12] = AUC (infinity) in BALB-C mouse at 5 mg/kg, iv by LC-MS/MS analysis; format: ADME, organism-based; design: dose 5 mg/kg, time infinity, route intravenous; conditions: in vivo; how it was run: as §2
Mus musculus = experiment: Clearance in BALB-C mouse at 5 mg/kg, iv by LC-MS/MS analysis relative to hepatic blood flow; format: ADME, organism-based; conditions: in vivo
[13] = AUC (infinity) in BALB-C mouse at 5 mg/kg, po by LC-MS/MS analysis; format: ADME, organism-based; design: dose 5 mg/kg, route oral, time infinity; conditions: in vivo; how it was run: as §2
[14] = Oral bioavailability in BALB-C mouse at 5 mg/kg by LC-MS/MS analysis; format: ADME, organism-based; conditions: in vivo; how it was run: as §4
[15] = Half-life in BALB-C mouse at 5 mg/kg, iv by LC-MS/MS analysis; format: ADME, organism-based; conditions: in vivo; how it was run: as §2
[16] = Oral bioavailability in BALB-C mouse at 10 mg/kg by LC-MS/MS analysis; format: ADME, organism-based; conditions: in vivo; how it was run: as §4
[17] = Half-life in BALB-C mouse at 10 mg/kg, po by LC-MS/MS analysis; format: ADME, organism-based; conditions: in vivo; how it was run: as §2
[18] = AUC (infinity) in BALB-C mouse at 10 mg/kg, po by LC-MS/MS analysis; format: ADME, organism-based; design: dose 10 mg/kg, time infinity, route oral; conditions: in vivo; how it was run: as §2

Epidermal growth factor receptor (Homo sapiens), sequence (P00533 whole entry, the tested form may be a part): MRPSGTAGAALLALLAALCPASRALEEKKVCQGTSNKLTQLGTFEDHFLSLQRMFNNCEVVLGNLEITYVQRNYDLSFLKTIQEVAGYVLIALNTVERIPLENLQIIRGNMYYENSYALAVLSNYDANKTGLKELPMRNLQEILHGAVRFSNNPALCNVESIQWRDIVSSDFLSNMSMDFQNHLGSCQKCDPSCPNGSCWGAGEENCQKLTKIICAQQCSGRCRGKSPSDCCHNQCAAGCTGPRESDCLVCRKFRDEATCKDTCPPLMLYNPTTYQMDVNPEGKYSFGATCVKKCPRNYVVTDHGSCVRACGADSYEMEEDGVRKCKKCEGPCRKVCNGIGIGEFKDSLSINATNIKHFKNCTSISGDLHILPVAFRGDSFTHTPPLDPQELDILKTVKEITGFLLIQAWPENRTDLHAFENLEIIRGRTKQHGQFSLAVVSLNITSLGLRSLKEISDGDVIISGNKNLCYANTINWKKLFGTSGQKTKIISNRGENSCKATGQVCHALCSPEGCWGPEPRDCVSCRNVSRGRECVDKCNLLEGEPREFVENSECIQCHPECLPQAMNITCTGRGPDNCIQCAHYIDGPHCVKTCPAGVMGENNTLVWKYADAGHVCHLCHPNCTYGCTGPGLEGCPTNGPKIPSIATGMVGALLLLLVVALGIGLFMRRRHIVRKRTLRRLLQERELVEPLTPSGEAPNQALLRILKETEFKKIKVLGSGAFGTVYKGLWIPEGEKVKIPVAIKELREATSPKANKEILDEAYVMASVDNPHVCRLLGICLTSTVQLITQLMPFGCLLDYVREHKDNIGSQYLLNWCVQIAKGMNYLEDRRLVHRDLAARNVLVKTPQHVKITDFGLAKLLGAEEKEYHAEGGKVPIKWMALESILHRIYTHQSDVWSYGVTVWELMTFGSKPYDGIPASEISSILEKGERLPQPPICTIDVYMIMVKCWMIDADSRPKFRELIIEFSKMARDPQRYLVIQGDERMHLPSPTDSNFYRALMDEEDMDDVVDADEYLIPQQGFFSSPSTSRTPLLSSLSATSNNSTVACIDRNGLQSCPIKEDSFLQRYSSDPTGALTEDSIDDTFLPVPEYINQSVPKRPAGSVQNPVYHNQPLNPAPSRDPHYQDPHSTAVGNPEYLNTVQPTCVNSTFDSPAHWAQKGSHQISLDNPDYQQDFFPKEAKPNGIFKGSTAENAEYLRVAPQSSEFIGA

| inhibition [1] | Ki [2] | inhibition [3] | inhibition at 10 µM (CYP2C19) | remaining at 0.5 h, 0.5 µM [5] | IC50 [6] | inhibition [7] | inhibition [9] | clearance [10] | Vd [11] | AUC(0-inf) [12] | CL (Mus musculus) | half-life [15] | Compound | also measured |
| --- | --- | --- | --- | --- | --- | --- | --- | --- | --- | --- | --- | --- | --- | --- |
| < 25% | 7.1 nM | < 25% | < 25% | 97% | 1700 nM | < 25% | < 25% |  |  |  |  |  | CS(=O)(=O)N1CCN(Cc2cc3c(N4CCOCC4)nc(-c4cnc(N)nc4)cn3n2)CC1 | half-life [4]: 2.84 h; clearance [8]: 10.8 mL/min/kg |
| < 25% | 3.4 nM | < 25% | < 25% | 97% | 8170 nM | < 25% | < 25% | 10.8 mL/min/kg | 1.61 L/kg | 7730 ng·h/mL | < 50% | 1.81 h | CS(=O)(=O)N1CCN(Cc2nc3c(N4CCOCC4)nc(-c4cnc(N)nc4)c(Cl)n3n2)CC1 | EC50 (U2OS): 0.03491 µg/mL (≈ 0.0686 µM); AUC(0-inf) [13]: 5650 ng·h/mL; bioavailability [14]: 73.1% |
| < 25% | 17.9 nM | < 25% | < 25% | 95% |  | < 25% | < 25% |  |  |  |  |  | CS(=O)(=O)N1CCN(Cc2cn3nc(-c4cnc(N)nc4)nc(N4CCOCC4)c3n2)CC1 |  |
| < 25% | 6.3 nM | < 25% | < 25% | 99% |  | < 25% | < 25% | 35.5 mL/min/kg | 2 L/kg | 2660 ng·h/mL | < 50% | 0.26 h | CS(=O)(=O)N1CCN(Cc2nc3c(N4CCOCC4)nc(-c4cnc(N)nc4)cn3n2)CC1 | bioavailability [16]: 88%; half-life [17]: 5.28 h; AUC(0-inf) [18]: 4690 ng·h/mL |

From ChEMBL document CHEMBL4177600, “Identification of novel PI3K inhibitors through a scaffold hopping strategy” (Bioorg Med Chem Lett, 2017)
